Measurements published in ChEMBL document CHEMBL1138854, “Synthesis and antitumor activity of guanylhydrazones from 6-(2,4-dichloro-5-nitrophenyl)imidazo[2,1-b]thiazoles and 6-pyridylimidazo[2,1-b]thiazoles(1)” (2006).
Values joined by “and” are separate entries in the source; they are usually repeats but may differ in a detail not shown here. Identical values can stand only once.

Experiment: Antitumor activity against renal cell lines of the NCI60 panel
Assay type: functional, Homo sapiens
How it was run: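 Run by NCI in the 60-cell-line panel (details in Supporting Information). Highest concentration 10^-4 M unless noted (one case 10-2.6 M). Values expressed as -log molar concentration giving 50% growth inhibition (pGI50), total cytostasis (pTGI) or 50% cell kill (pLC50); only values >4.00 reported; mean graph midpoint is the calculated panel mean.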

SMILES | LC50
N=C(N)N/N=C/c1c(-c2cc([N+](=O)[O-])c(Cl)cc2Cl)nc2n1CCS2 | 5.25 µM
Cc1sc2nc(-c3cc([N+](=O)[O-])c(Cl)cc3Cl)c(/C=N/NC(=N)N)n2c1C | 36.3 µM and 85.1 µM
Cc1csc2nc(-c3cc([N+](=O)[O-])c(Cl)cc3Cl)c(/C=N/N=C(N)N)n12 | 64.6 µM
CCc1cn2c(/C=N/NC(=N)N)c(-c3cc([N+](=O)[O-])c(Cl)cc3Cl)nc2s1 | 3.02 µM and 6.46 µM
Cc1sc2nc(-c3ccccn3)c(/C=N/NC(=N)N)n2c1C | 57.5 µM
Cc1cn2c(/C=N/NC(=N)N)c(-c3ccncc3)nc2s1 | 72.4 µM
N=C(N)N/N=C/c1c(-c2ccccn2)nc2sc(Cl)cn12 | 28.8 µM
N=C(N)N/N=C/c1c(-c2cccnc2)nc2sc(Cl)cn12 | 69.2 µM
N=C(N)N/N=C/c1c(-c2cc([N+](=O)[O-])c(Cl)cc2Cl)nc2sccn12 | 4.47 µM and 24 µM
N=C(N)N/N=C/c1c(-c2ccc(Cl)c([N+](=O)[O-])c2)nc2n1CCS2 | 28.2 µM and 64.6 µM
N=C(N)N/N=C/c1c(-c2ccncc2)nc2sc(Cl)cn12 | 15.8 µM and 44.7 µM
CCCc1cn2c(/C=N/NC(=N)N)c(-c3cc([N+](=O)[O-])c(Cl)cc3Cl)nc2s1 | 5.37 µM
Cc1cn2c(/C=N/NC(=N)N)c(-c3ccccn3)nc2s1 | 19.5 µM and 53.7 µM
Cc1cn2c(/C=N/NC(=N)N)c(-c3cccnc3)nc2s1 | 27.5 µM and 61.7 µM
N=C(N)N/N=C/c1c(-c2cc([N+](=O)[O-])c(Cl)cc2Cl)nc2sc(Cl)cn12 | 97.7 µM
